Experimental data: paper PMC7641749 (Nucleic Acids Research, 2020)

Legend:
[1] = tested on: DGCR8; assay: Co-IP of ERH and DGCR8 in DROSHA knock-out cells; format: binding, human; conditions: HCT116 DROSHA knock-out cells
Procedure, shortened: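 HCT116 wild-type and DROSHA knock-out cells were grown in McCoy's 5A with 9% FBS. Proteins were boiled at 95°C for 5 min, separated on 8–16% Tris–glycine gels and transferred to PVDF. Detection was by infrared imaging or chemiluminescence.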

[2] = tested on: DROSHA; assay: Co-IP of overexpressed DROSHA with ERH; format: binding, human; conditions: ectopic DROSHA co-expressed with C-terminal tail of DGCR8
Procedure, shortened: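 HEK293E cells at 50% confluence were transfected with 5 μg total of Flag-, HA- or myc-tagged plasmids using branched/linear PEI (1:1) and harvested after 2 days. Anti-Flag, anti-HA or protein G-bound anti-myc beads were incubated with lysate 1–2 h at 4°C, washed three times and eluted in SDS buffer for western blot.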

[3] = tested on: miR-144–451a; assay: ERH rescue experiment, qRT-PCR; format: cell-based, human; conditions: ERH ectopically expressed in ERH-depleted HEK293E cells, shERH, n = 3
Procedure, shortened: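 HEK293E cells at 50% confluence got shERH (3′UTR-targeting) plasmid with Fugene HD for 48 h, then were trypsinized and counted. 4E5 cells were co-transfected with 2.5 μg total of shERH, pri-miRNA expression plasmid and wild-type or homodimerization-mutant ERH plasmid (1:2:2) using 5 μl Fugene HD. Total RNA was harvested 48 h later for qRT-PCR.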

For Enhancer of Rudimentary Homolog [ERH], the “interaction between ERH and DGCR8” value [1] was “not affected by the absence of DROSHA”, the “interaction between DROSHA and ERH” value [2] was “could not detect meaningful interaction” and the “expression of miR-144” value [3] was “without significantly altering miR-144 expression”. The “expression of miR-451a” value [3] was “increased the expression of miR-451a”.
